# Test results taken from ChEMBL document CHEMBL5058577, “EUbOPEN Chemogenomics Library 2 (Multiplex)” (2022).
# System: U2OS
# Experiment: Multiplex assay against U2OS
# Assay type: toxicity, cell-based
# Details: human
# How it was run: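 Cells were classed with CellPathfinder machine-learning gating, first as Hoechst high-intensity objects or normal cells, then (normal cells) as healthy, pyknosed or fragmented nuclei, and finally (pyknosed cells) as mitotic or apoptotic. Staining of live cells at seeding used Hoechst33342, BioTracker Green Microtubule Cytoskeleton Dye, MitoTracker Red and Annexin V Alexa Fluor 680, with imaging on a CQ1 microscope at 37°C and 5% CO2 after compound addition. Tubulin, mitochondrial-mass and membrane-permeability phenotypes are per cents of healthy-nucleus cells.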
# [1] = 12 h, 1 µM, compound concentration 1 uM, replicate 1
# [2] = 12 h, 1 µM, compound concentration 1 uM, replicate 2
# [3] = 12 h, 10 µM, compound concentration 10 uM, replicate 1
# [4] = 12 h, 10 µM, compound concentration 10 uM, replicate 2
# [5] = 24 h, 1 µM, compound concentration 1 uM, replicate 1
# [6] = 24 h, 1 µM, compound concentration 1 uM, replicate 2
# [7] = 24 h, 10 µM, compound concentration 10 uM, replicate 1
# [8] = 24 h, 10 µM, compound concentration 10 uM, replicate 2
# [9] = 48 h, 1 µM, compound concentration 1 uM, replicate 1
# [10] = 48 h, 1 µM, compound concentration 1 uM, replicate 2
# [11] = 48 h, 10 µM, compound concentration 10 uM, replicate 1
# [12] = 48 h, 10 µM, compound concentration 10 uM, replicate 2
compound,measurement,setting,value
CCCCCCNC(=O)Nc1ccc(S(=O)(=O)Nc2ccc(CCNC[C@H](O)COc3ccc(O)cc3)cc2)cc1 [L-755507],Population Apoptotic (%),[1],86%
same,Population Fragmented Nuclei (%),[1],22%
same,Population Healthy Nuclei (%),[1],67%
same,Population Hoechst High Intensity Objects (%),[1],4%
same,Population Membrane Permeable-Phenotype (%),[1],4%
same,Population Mitochondria Different-Phenotype (%),[1],4%
same,Population Mitotic Cells (%),[1],13%
same,Population Normal (%),[1],95%
same,Population Pyknosed Nuclei (%),[1],9%
same,Population Tubulin-Different-Phenotype (%),[1],4%
same,Total Cell Count,[1],231
same,Population Apoptotic (%),[2],100%
same,Population Fragmented Nuclei (%),[2],18%
same,Population Healthy Nuclei (%),[2],75%
same,Population Hoechst High Intensity Objects (%),[2],0%
same,Population Membrane Permeable-Phenotype (%),[2],10%
same,Population Mitochondria Different-Phenotype (%),[2],1%
same,Population Mitotic Cells (%),[2],0%
same,Population Normal (%),[2],99%
same,Population Pyknosed Nuclei (%),[2],5%
same,Population Tubulin-Different-Phenotype (%),[2],5%
same,Total Cell Count,[2],120
same,Population Apoptotic (%),[3],60%
same,Population Fragmented Nuclei (%),[3],31%
same,Population Healthy Nuclei (%),[3],59%
same,Population Hoechst High Intensity Objects (%),[3],3%
same,Population Membrane Permeable-Phenotype (%),[3],13%
same,Population Mitochondria Different-Phenotype (%),[3],11%
same,Population Mitotic Cells (%),[3],40%
same,Population Normal (%),[3],96%
same,Population Pyknosed Nuclei (%),[3],9%
same,Population Tubulin-Different-Phenotype (%),[3],10%
same,Total Cell Count,[3],282
same,Population Apoptotic (%),[4],72%
same,Population Fragmented Nuclei (%),[4],19%
same,Population Healthy Nuclei (%),[4],72%
same,Population Hoechst High Intensity Objects (%),[4],2%
same,Population Membrane Permeable-Phenotype (%),[4],19%
same,Population Mitochondria Different-Phenotype (%),[4],15%
same,Population Mitotic Cells (%),[4],27%
same,Population Normal (%),[4],97%
same,Population Pyknosed Nuclei (%),[4],8%
same,Population Tubulin-Different-Phenotype (%),[4],15%
same,Total Cell Count,[4],140
same,Population Apoptotic (%),[5],83%
same,Population Fragmented Nuclei (%),[5],22%
same,Population Healthy Nuclei (%),[5],66%
same,Population Hoechst High Intensity Objects (%),[5],4%
same,Population Membrane Permeable-Phenotype (%),[5],5%
same,Population Mitochondria Different-Phenotype (%),[5],5%
same,Population Mitotic Cells (%),[5],16%
same,Population Normal (%),[5],95%
same,Population Pyknosed Nuclei (%),[5],11%
same,Population Tubulin-Different-Phenotype (%),[5],3%
same,Total Cell Count,[5],285
same,Population Apoptotic (%),[6],92%
same,Population Fragmented Nuclei (%),[6],23%
same,Population Healthy Nuclei (%),[6],67%
same,Population Hoechst High Intensity Objects (%),[6],2%
same,Population Membrane Permeable-Phenotype (%),[6],11%
same,Population Mitochondria Different-Phenotype (%),[6],1%
same,Population Mitotic Cells (%),[6],7%
same,Population Normal (%),[6],97%
same,Population Pyknosed Nuclei (%),[6],9%
same,Population Tubulin-Different-Phenotype (%),[6],5%
same,Total Cell Count,[6],143
same,Population Apoptotic (%),[7],85%
same,Population Fragmented Nuclei (%),[7],25%
same,Population Healthy Nuclei (%),[7],65%
same,Population Hoechst High Intensity Objects (%),[7],2%
same,Population Membrane Permeable-Phenotype (%),[7],7%
same,Population Mitochondria Different-Phenotype (%),[7],4%
same,Population Mitotic Cells (%),[7],14%
same,Population Normal (%),[7],97%
same,Population Pyknosed Nuclei (%),[7],9%
same,Population Tubulin-Different-Phenotype (%),[7],3%
same,Total Cell Count,[7],307
same,Population Apoptotic (%),[8],88%
same,Population Fragmented Nuclei (%),[8],14%
same,Population Healthy Nuclei (%),[8],79%
same,Population Membrane Permeable-Phenotype (%),[8],9%
same,Population Mitochondria Different-Phenotype (%),[8],5%
same,Population Mitotic Cells (%),[8],11%
same,Population Pyknosed Nuclei (%),[8],6%
same,Population Tubulin-Different-Phenotype (%),[8],6%
same,Total Cell Count,[8],149
same,Population Apoptotic (%),[9],78%
same,Population Fragmented Nuclei (%),[9],14%
same,Population Healthy Nuclei (%),[9],74%
same,Population Hoechst High Intensity Objects (%),[9],1%
same,Population Membrane Permeable-Phenotype (%),[9],6%
same,Population Mitochondria Different-Phenotype (%),[9],3%
same,Population Mitotic Cells (%),[9],21%
same,Population Normal (%),[9],98%
same,Population Pyknosed Nuclei (%),[9],11%
same,Population Tubulin-Different-Phenotype (%),[9],3%
same,Total Cell Count,[9],422
same,Population Apoptotic (%),[10],91%
same,Population Fragmented Nuclei (%),[10],26%
same,Population Healthy Nuclei (%),[10],61%
same,Population Hoechst High Intensity Objects (%),[10],4%
same,Population Membrane Permeable-Phenotype (%),[10],12%
same,Population Mitochondria Different-Phenotype (%),[10],5%
same,Population Mitotic Cells (%),[10],8%
same,Population Normal (%),[10],95%
same,Population Pyknosed Nuclei (%),[10],12%
same,Population Tubulin-Different-Phenotype (%),[10],6%
same,Total Cell Count,[10],188
same,Population Apoptotic (%),[11],80%
same,Population Fragmented Nuclei (%),[11],19%
same,Population Healthy Nuclei (%),[11],70%
same,Population Hoechst High Intensity Objects (%),[11],2%
same,Population Membrane Permeable-Phenotype (%),[11],7%
same,Population Mitochondria Different-Phenotype (%),[11],2%
same,Population Mitotic Cells (%),[11],20%
same,Population Normal (%),[11],97%
same,Population Pyknosed Nuclei (%),[11],9%
same,Population Tubulin-Different-Phenotype (%),[11],4%
same,Total Cell Count,[11],419
same,Population Apoptotic (%),[12],94%
same,Population Fragmented Nuclei (%),[12],13%
same,Population Healthy Nuclei (%),[12],78%
same,Population Hoechst High Intensity Objects (%),[12],1%
same,Population Mitochondria Different-Phenotype (%),[12],3%
same,Population Mitotic Cells (%),[12],5%
same,Population Normal (%),[12],98%
same,Population Pyknosed Nuclei (%),[12],7%
same,Population Tubulin-Different-Phenotype (%),[12],6%
same,Total Cell Count,[12],242
CN1CCN2c3ccccc3Cc3ccccc3C2C1.Cl (configuration not stated) [MIANSERIN HYDROCHLORIDE],Population Apoptotic (%),[1],91%
same,Population Fragmented Nuclei (%),[1],35%
same,Population Healthy Nuclei (%),[1],56%
same,Population Hoechst High Intensity Objects (%),[1],3%
same,Population Membrane Permeable-Phenotype (%),[1],7%
same,Population Mitochondria Different-Phenotype (%),[1],4%
same,Population Mitotic Cells (%),[1],8%
same,Population Normal (%),[1],96%
same,Population Pyknosed Nuclei (%),[1],7%
same,Population Tubulin-Different-Phenotype (%),[1],5%
same,Total Cell Count,[1],162
same,Population Apoptotic (%),[2],83%
same,Population Fragmented Nuclei (%),[2],16%
same,Population Healthy Nuclei (%),[2],77%
same,Population Hoechst High Intensity Objects (%),[2],1%
same,Population Membrane Permeable-Phenotype (%),[2],3%
same,Population Mitochondria Different-Phenotype (%),[2],3%
same,Population Mitotic Cells (%),[2],16%
same,Population Normal (%),[2],98%
same,Population Pyknosed Nuclei (%),[2],5%
same,Population Tubulin-Different-Phenotype (%),[2],2%
same,Total Cell Count,[2],109
same,Population Apoptotic (%),[3],78%
same,Population Fragmented Nuclei (%),[3],23%
same,Population Healthy Nuclei (%),[3],68%
same,Population Hoechst High Intensity Objects (%),[3],2%
same,Population Membrane Permeable-Phenotype (%),[3],7%
same,Population Mitochondria Different-Phenotype (%),[3],3%
same,Population Mitotic Cells (%),[3],21%
same,Population Normal (%),[3],97%
same,Population Pyknosed Nuclei (%),[3],8%
same,Population Tubulin-Different-Phenotype (%),[3],4%
same,Total Cell Count,[3],277
same,Population Apoptotic (%),[4],86%
same,Population Fragmented Nuclei (%),[4],12%
same,Population Healthy Nuclei (%),[4],77%
same,Population Hoechst High Intensity Objects (%),[4],1%
same,Population Membrane Permeable-Phenotype (%),[4],1%
same,Population Mitochondria Different-Phenotype (%),[4],2%
same,Population Mitotic Cells (%),[4],13%
same,Population Normal (%),[4],98%
same,Population Pyknosed Nuclei (%),[4],10%
same,Population Tubulin-Different-Phenotype (%),[4],0%
same,Total Cell Count,[4],152
same,Population Apoptotic (%),[5],88%
same,Population Fragmented Nuclei (%),[5],34%
same,Population Healthy Nuclei (%),[5],56%
same,Population Hoechst High Intensity Objects (%),[5],1%
same,Population Membrane Permeable-Phenotype (%),[5],6%
same,Population Mitochondria Different-Phenotype (%),[5],1%
same,Population Mitotic Cells (%),[5],11%
same,Population Normal (%),[5],98%
same,Population Pyknosed Nuclei (%),[5],8%
same,Population Tubulin-Different-Phenotype (%),[5],4%
same,Total Cell Count,[5],197
same,Population Apoptotic (%),[6],75%
same,Population Fragmented Nuclei (%),[6],23%
same,Population Healthy Nuclei (%),[6],70%
same,Population Hoechst High Intensity Objects (%),[6],2%
same,Population Membrane Permeable-Phenotype (%),[6],4%
same,Population Mitochondria Different-Phenotype (%),[6],3%
same,Population Mitotic Cells (%),[6],25%
same,Population Normal (%),[6],97%
same,Population Pyknosed Nuclei (%),[6],5%
same,Population Tubulin-Different-Phenotype (%),[6],3%
same,Total Cell Count,[6],142
same,Population Apoptotic (%),[7],69%
same,Population Fragmented Nuclei (%),[7],21%
same,Population Healthy Nuclei (%),[7],68%
same,Population Hoechst High Intensity Objects (%),[7],1%
same,Population Membrane Permeable-Phenotype (%),[7],9%
same,Population Mitochondria Different-Phenotype (%),[7],2%
same,Population Mitotic Cells (%),[7],30%
same,Population Normal (%),[7],98%
same,Population Pyknosed Nuclei (%),[7],10%
same,Population Tubulin-Different-Phenotype (%),[7],2%
same,Total Cell Count,[7],319
same,Population Apoptotic (%),[8],93%
same,Population Fragmented Nuclei (%),[8],13%
same,Population Healthy Nuclei (%),[8],77%
same,Population Hoechst High Intensity Objects (%),[8],2%
same,Population Membrane Permeable-Phenotype (%),[8],7%
same,Population Mitochondria Different-Phenotype (%),[8],3%
same,Population Mitotic Cells (%),[8],6%
same,Population Normal (%),[8],97%
same,Population Pyknosed Nuclei (%),[8],8%
same,Total Cell Count,[8],183
same,Population Apoptotic (%),[9],78%
same,Population Fragmented Nuclei (%),[9],28%
same,Population Healthy Nuclei (%),[9],65%
same,Population Hoechst High Intensity Objects (%),[9],2%
same,Population Membrane Permeable-Phenotype (%),[9],5%
same,Population Mitochondria Different-Phenotype (%),[9],2%
same,Population Mitotic Cells (%),[9],21%
same,Population Normal (%),[9],97%
same,Population Pyknosed Nuclei (%),[9],5%
same,Population Tubulin-Different-Phenotype (%),[9],4%
same,Total Cell Count,[9],269
same,Population Fragmented Nuclei (%),[10],19%
same,Population Healthy Nuclei (%),[10],71%
same,Population Hoechst High Intensity Objects (%),[10],1%
same,Population Membrane Permeable-Phenotype (%),[10],4%
same,Population Mitochondria Different-Phenotype (%),[10],3%
same,Population Normal (%),[10],98%
same,Population Pyknosed Nuclei (%),[10],9%
same,Population Tubulin-Different-Phenotype (%),[10],2%
same,Total Cell Count,[10],206
same,Population Apoptotic (%),[11],91%
same,Population Fragmented Nuclei (%),[11],18%
same,Population Healthy Nuclei (%),[11],71%
same,Population Hoechst High Intensity Objects (%),[11],4%
same,Population Membrane Permeable-Phenotype (%),[11],4%
same,Population Mitochondria Different-Phenotype (%),[11],2%
same,Population Mitotic Cells (%),[11],8%
same,Population Normal (%),[11],95%
same,Population Pyknosed Nuclei (%),[11],9%
same,Population Tubulin-Different-Phenotype (%),[11],1%
same,Total Cell Count,[11],397
same,Population Apoptotic (%),[12],87%
same,Population Fragmented Nuclei (%),[12],15%
same,Population Healthy Nuclei (%),[12],73%
same,Population Hoechst High Intensity Objects (%),[12],2%
same,Population Mitochondria Different-Phenotype (%),[12],3%
same,Population Mitotic Cells (%),[12],12%
same,Population Normal (%),[12],97%
same,Population Pyknosed Nuclei (%),[12],11%
same,Population Tubulin-Different-Phenotype (%),[12],2%
same,Total Cell Count,[12],285
